{"source": "ChEMBL document CHEMBL3797027", "about": "“Potent anti-proliferative actions of a non-diuretic glucosamine derivative of ethacrynic acid” (Bioorg Med Chem Lett, 2016)", "key": {"[1]": {"experiment": "Cytotoxic activity against human SF188 cells assessed as inhibition of cell proliferation incubated for 72 hrs by MTT assay", "format": "functional, cell-based", "settings": "SF-188, 72 h", "in_short": "(§1)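 MTT cell survival assay. IC50 is the concentration that inhibits tumour cell proliferation by 50%, read from cell survival curves. Values are given as mean ± SD of three independent experiments.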"}, "NCI-H1299 [2]": {"tested_on": "NCI-H1299", "experiment": "Increase in p21 (waf1/cip1) protein expression in p53 deficient human H1299 cells at 10 to 40 uM by Western blot method", "format": "functional, cell-based", "in_short": "(§2)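 H1299 (p53-null), HCT116 (p53 wild type) and MDA-MB-231 (p53 mutant) cells were treated, then lysates were immunoblotted for p53, p21, PUMA and PARP. β-Actin served as loading control.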"}, "HCT-116 [3]": {"tested_on": "HCT-116", "experiment": "Induction of cell cycle arrest in wild type p53 expressing human HCT116 cells assessed as accumulation at G2/M phase incubated for 24 hrs by propidium iodide staining based flow cytometry", "format": "functional"}, "NCI-H1299 [4]": {"tested_on": "NCI-H1299", "experiment": "Induction of ROS generation in human H1299 cells at 20 and 40 uM incubated for 3 hrs after pre-incubation with 3 mM NAC for 1 hr by DCFDA staining based fluorescence microscopy", "format": "functional, cell-based", "in_short": "(§3)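 After 3 h exposure at different concentrations, DCFH-DA fluorescence was imaged by fluorescence microscopy. H2O2 (25 µM) served as positive control. In some wells, cells were pretreated with 3 mM N-acetylcysteine before compound addition.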"}, "MDA-MB-231 [5]": {"tested_on": "MDA-MB-231", "experiment": "Reduction in cellular total thiol levels in human MDA-MB-231 cells incubated for 3 hrs by Ellman's reagent based assay", "format": "functional, cell-based", "in_short": "(§4)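 Cells exposed to 0–40 µM compound for 3 h, then trypsinized. Total thiols in cell extracts were quantified with Ellman's reagent.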"}, "NCI-H1299 [6]": {"tested_on": "NCI-H1299", "experiment": "Increase in p21'cip1 protein expression in p53 deficient human H1299 cells at 10 to 40 uM by Western blot method", "format": "functional, cell-based", "in_short": "as §2"}, "MDA-MB-231 [7]": {"tested_on": "MDA-MB-231", "experiment": "Increase in p53 protein expression in p53 mutant expressing human MDA-MB-231 cells at 10 to 40 uM by Western blot method", "format": "functional, cell-based", "in_short": "as §2"}, "[8]": {"experiment": "Potency index, ratio of IC50 for ethacrynic acid to IC50 for test compound for cytotoxic activity against human SKBR3 cells assessed as inhibition of cell proliferation incubated for 72 hrs by MTT assay", "format": "functional, SK-BR-3"}, "HCT-116 [9]": {"tested_on": "HCT-116", "experiment": "Increase in cleaved PARP protein expression in wild type p53 expressing human HCT116 cells at 10 to 40 uM by Western blot method", "format": "functional, cell-based", "in_short": "as §2"}, "HCT-116 [10]": {"tested_on": "HCT-116", "experiment": "Induction of ROS generation in human HCT116 cells at 20 and 40 uM incubated for 3 hrs after pre-incubation with 3 mM NAC for 1 hr by DCFDA staining based flow cytometry", "format": "functional, cell-based", "in_short": "(§5)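 Cells were exposed for 3 h to compound, or to 25 µM H2O2 as positive control. Where indicated, 3 mM N-acetylcysteine was given 1 h before treatment. Pellets were stained with DCF-DA for 30 min, and intracellular ROS was read as fluorescence shift by flow cytometry against untreated controls.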"}, "MDA-MB-231 [11]": {"tested_on": "MDA-MB-231", "experiment": "Cytotoxic activity against human MDA-MB-231 cells assessed as inhibition of cell proliferation incubated for 72 hrs by MTT assay", "format": "functional, cell-based", "settings": "MDA-MB-231, 72 h", "in_short": "as §1"}, "[12]": {"biological_target": "Glutathione S-transferase P (Homo sapiens) (UniProt P09211)", "sequence (P09211 2-210 limits assumed)": "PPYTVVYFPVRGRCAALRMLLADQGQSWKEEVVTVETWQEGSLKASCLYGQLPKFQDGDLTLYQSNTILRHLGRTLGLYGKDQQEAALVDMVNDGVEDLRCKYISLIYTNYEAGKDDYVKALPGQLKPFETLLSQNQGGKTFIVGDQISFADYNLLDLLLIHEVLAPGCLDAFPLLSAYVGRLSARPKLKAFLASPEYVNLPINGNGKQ", "experiment": "Inhibition of GSTP1 in human MDA-MB-231 cells assessed as reduction in GST-pi activity pre-incubated for 3 hrs followed by chlorodinitrobenzene and reduced glutathione addition by photometric assay"}, "NCI-H1299 [13]": {"tested_on": "NCI-H1299", "experiment": "Induction of ROS generation in human H1299 cells at 20 and 40 uM incubated for 3 hrs by DCFDA staining based fluorescence microscopy", "format": "functional, cell-based", "in_short": "as §3"}, "NCI-H1299 [14]": {"tested_on": "NCI-H1299", "experiment": "Induction of ROS generation in human H1299 cells at 20 and 40 uM incubated for 3 hrs by DCFDA staining based flow cytometry", "format": "functional, cell-based", "in_short": "as §5"}, "HT-29 [15]": {"tested_on": "HT-29", "experiment": "Cytotoxic activity against human HT-29 cells assessed as inhibition of cell proliferation incubated for 72 hrs by MTT assay", "format": "functional, cell-based", "settings": "HT-29, 72 h", "in_short": "as §1"}, "HCT-116 [16]": {"tested_on": "HCT-116", "experiment": "Induction of ROS generation in human HCT116 cells at 20 and 40 uM incubated for 3 hrs by DCFDA staining based fluorescence microscopy", "format": "functional, cell-based", "in_short": "as §3"}, "NCI-H1299 [17]": {"tested_on": "NCI-H1299", "experiment": "Induction of cell cycle arrest in p53 deficient human H1299 cells assessed as accumulation at G2/M phase incubated for 24 hrs by propidium iodide staining based flow cytometry", "format": "functional"}, "HCT-116 [18]": {"tested_on": "HCT-116", "experiment": "Increase in PUMA protein expression in wild type p53 expressing human HCT116 cells at 10 to 40 uM by Western blot method", "format": "functional, cell-based", "in_short": "as §2"}, "HCT-116 [19]": {"tested_on": "HCT-116", "experiment": "Increase in p21 (waf1/cip1) protein expression in wild type p53 expressing human HCT116 cells at 10 to 40 uM by Western blot method", "format": "functional, cell-based", "in_short": "as §2"}, "[20]": {"experiment": "Potency index, ratio of IC50 for ethacrynic acid to IC50 for test compound for cytotoxic activity against human HCT116 cells assessed as inhibition of cell proliferation incubated for 72 hrs by MTT assay", "format": "functional, HCT-116", "in_short": "(§6)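 Index is the reference IC50 divided by the test IC50. Both IC50s were taken from MTT cell survival curves, each as mean ± SD of three independent experiments.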"}, "[21]": {"experiment": "Potency index, ratio of IC50 for ethacrynic acid to IC50 for test compound for cytotoxic activity against human GBM10 cells assessed as inhibition of cell proliferation incubated for 72 hrs by MTT assay", "format": "functional", "in_short": "as §6"}, "[22]": {"experiment": "Potency index, ratio of IC50 for ethacrynic acid to IC50 for test compound for cytotoxic activity against human SF188 cells assessed as inhibition of cell proliferation incubated for 72 hrs by MTT assay", "format": "functional, SF-188"}, "[23]": {"experiment": "Potency index, ratio of IC50 for ethacrynic acid to IC50 for test compound for cytotoxic activity against human HT1080 cells assessed as inhibition of cell proliferation incubated for 72 hrs by MTT assay", "format": "functional, HT-1080", "in_short": "as §6"}, "[24]": {"experiment": "Cytotoxic activity against human HCT116 cells assessed as inhibition of cell proliferation incubated for 72 hrs by MTT assay", "format": "functional, cell-based", "settings": "HCT-116, 72 h", "in_short": "as §1"}, "MDA-MB-231 [25]": {"tested_on": "MDA-MB-231", "experiment": "Increase in p21 (waf1/cip1) protein expression in p53 mutant expressing human MDA-MB-231 cells at 10 to 40 uM by Western blot method", "format": "functional, cell-based", "in_short": "as §2"}, "[26]": {"biological_target": "Glutathione S-transferase P (Homo sapiens) (UniProt P09211)", "experiment": "Inhibition of GSTP1 in human H1299 cells assessed as reduction in GST-pi activity pre-incubated for 3 hrs followed by chlorodinitrobenzene and reduced glutathione addition by photometric assay"}, "HT-29 [27]": {"tested_on": "HT-29", "experiment": "Potency index, ratio of IC50 for ethacrynic acid to IC50 for test compound for cytotoxic activity against human HT-29 cells assessed as inhibition of cell proliferation incubated for 72 hrs by MTT assay", "format": "functional", "in_short": "as §6"}, "HCT-116 [28]": {"tested_on": "HCT-116", "experiment": "Induction of ROS generation in human HCT116 cells at 20 and 40 uM incubated for 3 hrs after pre-incubation with 3 mM NAC for 1 hr by DCFDA staining based fluorescence microscopy", "format": "functional, cell-based", "in_short": "as §3"}, "HCT-116 [29]": {"tested_on": "HCT-116", "experiment": "Reduction in cellular total thiol levels in human HCT116 cells at 40 uM incubated for 3 hrs by Ellman's reagent based assay", "format": "functional", "in_short": "as §4"}, "MCF7": {"tested_on": "MCF7", "experiment": "Cytotoxic activity against human MCF7 cells assessed as inhibition of cell proliferation incubated for 72 hrs by MTT assay", "format": "functional, cell-based", "settings": "MCF7, 72 h", "in_short": "as §1"}, "NCI-H1299 [30]": {"tested_on": "NCI-H1299", "experiment": "Reduction in cellular total thiol levels in human H1299 cells at 40 uM incubated for 3 hrs by Ellman's reagent based assay", "format": "functional", "in_short": "as §4"}}, "note": "The source made the active and inactive calls. The calls are words filed in the database; no cut-off is given here."}
{"smiles": "C=C(CC)C(=O)c1ccc(OCC(=O)N[C@@H]2[C@@H](O)[C@H](O)[C@@H](CO)O[C@H]2O)c(Cl)c1Cl", "values": [{"measurement": "IC50", "setting": "[1]", "result": 12.3, "unit": "µM"}, {"measurement": "Activity", "setting": "NCI-H1299 [2]", "result": "Active"}, {"measurement": "Activity", "setting": "HCT-116 [3]", "result": "Dose-dependent effect"}, {"measurement": "Activity", "setting": "NCI-H1299 [4]", "result": "inactive"}, {"measurement": "Activity", "setting": "MDA-MB-231 [5]", "result": "Dose-dependent effect"}, {"measurement": "Activity", "setting": "NCI-H1299 [6]", "result": "Active"}, {"measurement": "Activity", "setting": "MDA-MB-231 [7]", "result": "Active"}, {"measurement": "Ratio IC50", "setting": "[8]", "result": 3}, {"measurement": "Activity", "setting": "HCT-116 [9]", "result": "Active"}, {"measurement": "Activity", "setting": "HCT-116 [10]", "result": "inactive"}, {"measurement": "IC50", "setting": "MDA-MB-231 [11]", "result": 12.2, "unit": "µM"}, {"measurement": "Activity", "setting": "[12]", "result": "Dose-dependent effect"}, {"measurement": "Activity", "setting": "NCI-H1299 [13]", "result": "Active"}, {"measurement": "Activity", "setting": "NCI-H1299 [14]", "result": "Active"}, {"measurement": "IC50", "setting": "HT-29 [15]", "result": 21.7, "unit": "µM"}, {"measurement": "Activity", "setting": "HCT-116 [16]", "result": "Active"}, {"measurement": "Activity", "setting": "NCI-H1299 [17]", "result": "Dose-dependent effect"}, {"measurement": "Activity", "setting": "HCT-116 [18]", "result": "Active"}, {"measurement": "Activity", "setting": "HCT-116 [19]", "result": "Active"}, {"measurement": "Ratio IC50", "setting": "[20]", "result": 3}, {"measurement": "Ratio IC50", "setting": "[21]", "result": 3}, {"measurement": "Ratio IC50", "setting": "[22]", "result": 3}, {"measurement": "Ratio IC50", "setting": "[23]", "result": 3}, {"measurement": "IC50", "setting": "[24]", "result": 10.3, "unit": "µM"}, {"measurement": "Activity", "setting": "MDA-MB-231 [25]", "result": "Active"}, {"measurement": "Activity", "setting": "[26]", "result": "Dose-dependent effect"}, {"measurement": "Ratio IC50", "setting": "HT-29 [27]", "result": 3}, {"measurement": "Activity", "setting": "HCT-116 [28]", "result": "inactive"}, {"measurement": "Imax", "setting": "HCT-116 [29]", "result": 58, "unit": "%"}, {"measurement": "IC50", "setting": "MCF7", "result": 10.1, "unit": "µM"}, {"measurement": "Imax", "setting": "NCI-H1299 [30]", "result": 58, "unit": "%"}]}
